Columns and labels:
[1] = biological target: T1, C-C chemokine receptor type 1 (Homo sapiens) (UniProt P32246); test: Inhibition of CCR1 at 10 uM
T1 sequence (whole entry): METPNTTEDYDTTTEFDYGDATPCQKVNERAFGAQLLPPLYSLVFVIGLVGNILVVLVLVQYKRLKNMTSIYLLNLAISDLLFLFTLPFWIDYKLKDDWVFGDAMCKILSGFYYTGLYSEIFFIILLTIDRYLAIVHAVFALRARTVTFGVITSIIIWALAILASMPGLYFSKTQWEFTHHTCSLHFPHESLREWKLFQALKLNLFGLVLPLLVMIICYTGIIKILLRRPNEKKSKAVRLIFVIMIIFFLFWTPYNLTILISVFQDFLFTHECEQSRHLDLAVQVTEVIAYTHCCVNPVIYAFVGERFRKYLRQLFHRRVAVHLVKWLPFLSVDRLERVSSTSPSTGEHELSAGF

[2] = biological target: T2, C-C chemokine receptor type 2 (Homo sapiens, UniProt P41597); test: Displacement of [125]MCP1 from CCR2 in human PBMCs at 1 uM
Outline: (§1)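 Human PBMCs were incubated with 0.3 nM [125I]MCP-1 at 23 °C. Percent inhibition of binding was measured at one fixed inhibitor concentration, n = 1.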
Target sequence in this assay (P41597 whole entry, looked up): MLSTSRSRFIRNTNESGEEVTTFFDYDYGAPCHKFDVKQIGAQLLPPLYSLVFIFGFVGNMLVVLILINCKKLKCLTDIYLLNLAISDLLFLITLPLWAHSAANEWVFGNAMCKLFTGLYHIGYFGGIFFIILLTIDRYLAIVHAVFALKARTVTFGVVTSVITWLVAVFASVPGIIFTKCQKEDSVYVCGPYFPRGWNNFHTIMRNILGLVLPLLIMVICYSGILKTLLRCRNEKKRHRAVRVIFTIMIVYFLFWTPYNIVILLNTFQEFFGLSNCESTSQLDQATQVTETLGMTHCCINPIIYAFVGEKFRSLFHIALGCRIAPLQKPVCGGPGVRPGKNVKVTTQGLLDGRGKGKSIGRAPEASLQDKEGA

L-type calcium channel = L-type calcium channel (Homo sapiens, UniProt O60840+Q01668+Q13698+Q13936); test: Inhibition of L-type calcium channel at 10 uM
[3] = biological target: T3, C-C chemokine receptor type 3 (Homo sapiens, UniProt P51677); test: Displacement of [125I]eotaxin from human CCR3 expressed in CHO cells; assay type: cell-based
T3 sequence (P51677 whole entry): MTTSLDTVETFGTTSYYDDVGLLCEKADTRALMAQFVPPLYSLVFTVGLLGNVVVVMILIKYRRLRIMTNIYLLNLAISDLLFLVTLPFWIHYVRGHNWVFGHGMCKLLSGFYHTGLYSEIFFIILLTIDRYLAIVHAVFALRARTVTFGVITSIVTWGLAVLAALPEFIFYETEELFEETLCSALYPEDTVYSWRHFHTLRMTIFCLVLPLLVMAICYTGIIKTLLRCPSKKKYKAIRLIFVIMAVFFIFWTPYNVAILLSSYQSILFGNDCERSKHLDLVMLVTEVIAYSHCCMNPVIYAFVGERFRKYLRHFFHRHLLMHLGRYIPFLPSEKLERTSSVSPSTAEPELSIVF
Outline: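 Binding of 0.15 nM [125I]eotaxin to CHO cells expressing human CCR3. Data are a single determination, mean ± SD (n = 2), or mean ± SEM (n indicated). ">" means less than 50% response at the stated concentration.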

[4] = biological target: C-C chemokine receptor type 5 (Homo sapiens) (UniProt P51681); test: Inhibition of CCR5 receptor at 10 uM
Sequence of C-C chemokine receptor type 5 (Homo sapiens) (P51681 whole entry, looked up): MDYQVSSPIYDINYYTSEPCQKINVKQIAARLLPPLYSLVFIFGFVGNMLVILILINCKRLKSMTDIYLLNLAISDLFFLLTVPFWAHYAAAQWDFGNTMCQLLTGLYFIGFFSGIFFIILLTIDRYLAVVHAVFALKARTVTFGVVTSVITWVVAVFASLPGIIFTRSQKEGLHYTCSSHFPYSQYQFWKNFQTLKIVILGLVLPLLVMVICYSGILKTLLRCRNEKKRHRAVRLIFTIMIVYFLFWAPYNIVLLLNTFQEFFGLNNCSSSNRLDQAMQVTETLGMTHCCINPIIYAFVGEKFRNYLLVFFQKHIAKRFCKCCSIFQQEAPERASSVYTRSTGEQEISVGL

[5] = biological target: Histamine H2 receptor (Homo sapiens) (UniProt P25021); test: Inhibition of histamine H2 receptor at 10 uM
Sequence of Histamine H2 receptor (Homo sapiens) (P25021 whole entry): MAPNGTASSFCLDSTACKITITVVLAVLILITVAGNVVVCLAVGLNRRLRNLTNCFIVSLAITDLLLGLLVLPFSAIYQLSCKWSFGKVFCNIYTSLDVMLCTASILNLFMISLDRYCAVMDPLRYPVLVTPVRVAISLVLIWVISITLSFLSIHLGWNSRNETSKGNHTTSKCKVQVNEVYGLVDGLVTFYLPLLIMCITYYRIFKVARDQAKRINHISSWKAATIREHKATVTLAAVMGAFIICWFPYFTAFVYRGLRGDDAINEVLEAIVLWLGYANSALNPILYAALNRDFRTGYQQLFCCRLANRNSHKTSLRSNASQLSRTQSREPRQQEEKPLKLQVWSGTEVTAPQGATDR

Homo sapiens = organism: Homo sapiens; test: Inhibition of sodium channel at 10 uM
[6] = biological target: T2, C-C chemokine receptor type 2; test: Antagonist activity at CCR2 in THP1 cells assessed as inhibition of MCP1-induced Ca2+ flux; assay type: functional, cell-based, THP-1
Target sequence in this assay (P41597 whole entry): as the sequence (P41597 whole entry, looked up) above

[7] = biological target: Mu-type opioid receptor (Homo sapiens) (UniProt P35372); test: Inhibition of opiate mu receptor at 10 uM
Sequence of Mu-type opioid receptor (Homo sapiens) (P35372 whole entry): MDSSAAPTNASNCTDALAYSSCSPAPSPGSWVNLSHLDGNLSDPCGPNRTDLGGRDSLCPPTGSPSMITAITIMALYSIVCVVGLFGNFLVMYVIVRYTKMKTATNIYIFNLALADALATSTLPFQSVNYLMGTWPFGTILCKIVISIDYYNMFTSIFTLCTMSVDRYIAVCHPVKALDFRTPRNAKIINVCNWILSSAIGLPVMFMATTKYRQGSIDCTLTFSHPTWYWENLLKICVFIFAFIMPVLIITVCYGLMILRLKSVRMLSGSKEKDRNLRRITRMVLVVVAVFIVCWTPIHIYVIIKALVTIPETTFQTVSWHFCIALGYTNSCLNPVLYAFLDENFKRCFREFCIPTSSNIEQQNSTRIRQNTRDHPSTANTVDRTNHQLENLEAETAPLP

[8] = biological target: Sigma non-opioid intracellular receptor 1 (Homo sapiens) (UniProt Q99720); test: Inhibition of sigma 1 receptor at 10 uM
Sequence of Sigma non-opioid intracellular receptor 1 (Homo sapiens) (Q99720 whole entry): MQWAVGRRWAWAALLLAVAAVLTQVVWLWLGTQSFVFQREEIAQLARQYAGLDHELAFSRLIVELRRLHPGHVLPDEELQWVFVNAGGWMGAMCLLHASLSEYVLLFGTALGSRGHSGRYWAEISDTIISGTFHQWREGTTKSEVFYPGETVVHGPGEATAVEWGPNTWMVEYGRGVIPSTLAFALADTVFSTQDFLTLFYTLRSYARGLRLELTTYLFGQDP

[9] = biological target: T2, C-C chemokine receptor type 2; test: Displacement of [125]MCP1 from CCR2 in human PBMCs
Outline: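 Competition binding with 0.3 nM [125I]MCP-1 on human peripheral blood mononuclear cells at 23 °C. IC50 given as mean ± SD (n = 2) or mean ± SEM (n > 2). Single determinations are listed with n = 1.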
Target sequence in this assay (P41597 whole entry): as the sequence (P41597 whole entry, looked up) above

[10] = biological target: T2, C-C chemokine receptor type 2; test: Displacement of [125]MCP1 from CCR2 in human PBMCs at 10 uM; outline: as §1
Target sequence in this assay (P41597 whole entry, looked up): as above

Row | inhibition [1] [%] | Activity [2] [%] | Activity [10] [%] | SMILES | also measured
1 | < 30 | 25 |  | Cc1ccc(CNC[C@H](NC(=O)CNC(=O)c2cc(NC(=O)C3CCCCC3)cc(C(F)(F)F)c2)C(=O)NC(C)(C)C)c(C)c1 | 
2 | < 30 | 37 |  | COc1ccc(CNC[C@H](NC(=O)CNC(=O)c2cccc(C(F)(F)F)c2)C(=O)NC(C)(C)C)c(OC)c1 | 
3 | < 30 |  |  | Cc1ccc(CNC[C@H](NC(=O)CNC(=O)c2cc(C(F)(F)F)ccc2N)C(=O)NC(C)(C)C)c(C)c1 | inhibition at 10 µM (L-type calcium channel): > 70%; IC50 [3]: 750 nM; inhibition [4]: > 70%; inhibition [5]: > 70%; inhibition (Homo sapiens): > 70%; IC50 [6]: 8 nM; inhibition [7]: > 70%; inhibition [8]: > 70%; IC50 [9]: 11 nM
4 | < 30 | 30 |  | CC(C)(C)NC(=O)[C@H](CNCc1ccc(-c2ccccc2)cc1)NC(=O)CNC(=O)c1cccc(C(F)(F)F)c1 | 
5 | < 30 |  | 7 | CCNC(=O)[C@H](CNCc1ccc(C)cc1C)NC(=O)CCC(=O)c1cccc(C(F)(F)F)c1 | 
6 | < 30 |  | 40 | Cc1ccc(CNC[C@H](NC(=O)[C@@H](C)NC(=O)c2cccc(C(F)(F)F)c2)C(N)=O)c(C)c1 | 
7 | < 30 |  | 31 | Cc1ccc(CNC[C@@H](NC(=O)CNC(=O)c2cccc(C(F)(F)F)c2)C(=O)O)c(C)c1 | 
8 | < 30 | 20 |  | COC(=O)c1ccc(CNC[C@H](NC(=O)CNC(=O)c2cccc(C(F)(F)F)c2)C(=O)NC(C)(C)C)cc1 | 
9 | < 30 | 12 |  | Cc1ccc(CN(C)C[C@H](NC(=O)CNC(=O)c2cccc(C(F)(F)F)c2)C(=O)NC(C)(C)C)c(C)c1 | 
10 | < 30 | 27 |  | Cc1ccc(CNC[C@H](NC(=O)CNC(=O)c2cccc(C(F)(F)F)c2)C(=O)NC(C)(C)C)cc1F | 

Reference: ChEMBL document CHEMBL1139795, “Capped diaminopropionamide-glycine dipeptides are inhibitors of CC chemokine receptor 2 (CCR2)” (Bioorg Med Chem Lett, 2007)
